According to ChEMBL document CHEMBL1125234, “Novel pyrrolo[2,3-d]pyrimidine antifolates: synthesis and antitumor activities” (J Med Chem, 1991):
Converted amounts (≈) assume the structure as drawn.

Columns and labels:
A549 = experiment: In vitro growth inhibitory activity against A549 human nonsmall cell lung carcinoma cells.; assay type: functional, cell-based
Procedure, shortened: (§1)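 Cells seeded at 1 × 10^4 cells/mL in 96-well plates, MEM with 10% fetal calf serum, 37 °C, 5% CO₂, 24 h. Antifolate added in 10% MEM at final 0.15-80 ng/mL, then culture continued 72 h at 37 °C. Cell number estimated by MTT; IC50 taken as concentration giving 50% growth inhibition. Means ± SE of three experiments.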

[1] = In vitro growth inhibitory activity against KB human epidermoid carcinoma cells.; assay type: functional; procedure, shortened: as §1

Compound | IC50 (A549) [ng/mL] | IC50 [1] [ng/mL]
CC(CCc1c[nH]c2nc(N)nc(N)c12)c1ccc(C(=O)N[C@H](CCC(=O)O)C(=O)O)cc1 (stereo not given in full) | 2.3 (≈ 5.06 nM) | 0.59 (≈ 1.3 nM)
Nc1nc(N)c2c(n1)NCC2CCCc1ccc(C(=O)N[C@H](CCC(=O)O)C(=O)O)cc1 (stereo not given in full) | 4.9 (≈ 11.1 nM) | 0.49 (≈ 1.11 nM)
CC(CCC1CNc2nc(N)nc(N)c21)c1ccc(C(=O)N[C@H](CCC(=O)O)C(=O)O)cc1 (stereo not given in full) | 1.6 (≈ 3.5 nM) | 0.3 (≈ 0.657 nM)
Nc1nc(N)c2c(CCCc3ccc(C(=O)N[C@H](CCC(=O)O)C(=O)O)cc3)c[nH]c2n1 | 4.5 (≈ 10.2 nM) | 0.27 (≈ 0.613 nM)
CN(Cc1cnc2nc(N)nc(N)c2n1)c1ccc(C(=O)N[C@@H](CCC(=O)O)C(=O)O)cc1 [METHOTREXATE] | 35 (≈ 77 nM) | 5.02 (≈ 11 nM)
